Laboratory results reported in ChEMBL document CHEMBL1133838, “Novel 5-vinyl pyrimidine nucleosides with potent anti-hepatitis B virus activity” (Bioorg Med Chem Lett, 2001).
Values after ≈ are worked out from the molar mass of the structure shown.

Experiments:
[1] = species on record: Homo sapiens; assay: Concentration required to reduce the proliferation of PHA stimulated human peripheral blood T lymphocytes; assay type: functional
Procedure, shortened: (§1)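 Fresh human peripheral blood T lymphocytes stimulated with PHA and grown with drug. Cellular DNA synthesis followed by [methyl-3H]thymidine incorporation. Value is the concentration (μg/mL) reducing proliferation to 50% of untreated PHA-stimulated controls. Tested up to 50 μg/mL.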

[2] = test system: Vero; assay: Compound was evaluated for cytotoxicity against stationary Vero cells using MTT assay; assay type: functional; conditions: Chlorocebus sabaeus
Procedure, shortened: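 Stationary Vero cells exposed to drug for 3 days. Viability read by MTT assay against untreated controls. CC50 taken as the concentration (μg/mL) giving 50% loss of viability. ">" means 50% was not reached at the highest concentration tested.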

[3] = test system: Vero; assay: Concentration required to inhibit plaque formation by HSV-1 strain KOS (TK+) in monolayers of vero cells; assay type: functional, cell-based; conditions: Chlorocebus sabaeus
Procedure, shortened: (§2)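 Vero cells seeded one day ahead. Infected with HSV-1 KOS (TK+) or TK-deficient KOSSB at ~100 PFU/well for 1 h at 37 °C. Inoculum replaced by medium with serial drug dilutions in duplicate, then refined by 1:2 dilutions. Acyclovir control at 5 and 1 μg/mL (TK+) or 50, 25, 10, 1 μg/mL (TK−). After 48 h at 37 °C, fixed with methanol and Giemsa-stained. Plaques counted against no-drug wells for EC50.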

[4] = test system: Vero; assay: Concentration required to inhibit plaque formation by HSV-1 strain KOSSB (TK-) in monolayers of vero cells; assay type: functional, cell-based; conditions: Chlorocebus sabaeus; procedure, shortened: as §2
[5] = test system: Nucleic Acid; assay: Concentration required to reduce the viral DNA in infected cells to 50% of untreated infected controls.; assay type: functional, cell-based; conditions: Duck hepatitis B virus
Procedure, shortened: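 Confluent primary hepatocyte cultures from chronically DHBV-infected Pekin ducks treated with drug. Viral DNA in cells measured against untreated infected controls. EC50 in μg/mL. Three independent experiments, with the range of EC50 reported.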

[6] = test system: Duck hepatitis B virus; assay: Percent inhibition of viral DNA in the presence of 10 ug/mL compound compared to untreated infected controls in duck hepatocytes
[7] = species on record: Homo sapiens; assay: Concentration required to reduce the proliferation of PHA stimulated human peripheral blood T lymphocytes to 50% of untreated PHA Stimulated control; assay type: functional; procedure, shortened: as §1

| EC50 [5] | Compound | IC50 [1] | CC50 [2] | EC50 [3] | EC50 [4] | Inhibition [6] | IC50 [7] |
| --- | --- | --- | --- | --- | --- | --- | --- |
| 3 µg/mL (≈ 12.5 µM) | C=Cc1cn(CCC(CO)CO)c(=O)[nH]c1=O | > 50 µg/mL | > 100 µg/mL | > 25 µg/mL | > 50 µg/mL | 77.5% |  |
| > 10 µg/mL | C=Cc1cn(COCCO)c(=O)[nH]c1=O | > 50 µg/mL | > 100 µg/mL | > 25 µg/mL | > 50 µg/mL | 40.6% |  |
| 1 µg/mL (≈ 4.13 µM) | C=Cc1cn(COC(CO)CO)c(=O)[nH]c1=O | > 50 µg/mL | > 100 µg/mL | > 25 µg/mL | > 50 µg/mL | 81% |  |
| 1.5 µg/mL (≈ 5.88 µM) | Nc1nc2c(ncn2COC(CO)CO)c(=O)[nH]1 [GANCICLOVIR] |  |  |  |  |  |  |

The next lines start with the compound.

| Compound | EC50 [5] | IC50 [1] | CC50 [2] | EC50 [3] | EC50 [4] | Inhibition [6] | IC50 [7] |
| --- | --- | --- | --- | --- | --- | --- | --- |
| Nc1ccn([C@@H]2CSC(CO)O2)c(=O)n1 (single isomer, unassigned) [LAMIVUDINE] | 0.01 µg/mL (≈ 0.0436 µM) |  | > 100 µg/mL |  |  | 96% | > 50 µg/mL |
| Nc1nc2c(ncn2COCCO)c(=O)[nH]1 [ACYCLOVIR] |  |  | > 100 µg/mL | 0.5 µg/mL (≈ 2.22 µM) | 40 µg/mL (≈ 178 µM) |  |  |
| Nc1nc(O)c2ncn(CCC(CO)CO)c2n1 [PENCICLOVIR] | 0.3 µg/mL (≈ 1.18 µM) |  |  |  |  |  |  |
